Rows were chosen to be rich in hits. Some 2.3% of all compounds tested hit in one or more screens of this group.
TRPC4 potent = allosterically enhances the mouse TRPC4 cation channel. 310,000 tested, 0.42% active. AID 2227. HEK293 TRPC4beta/mu-opioid, DAMGO EC20, Fluo-4 Ca2+ flux; active compounds read high. B-score at 10 µM. Q9QUQ5;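 active means B-score of calcium response area above 5 SD of library B-scores, with initial fluorescence ratio within 5 SD of library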;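 further: B-score of integrated fluorescence ratio over time as area under calcium response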
Target sequence (Q9QUQ5 whole entry, looked up): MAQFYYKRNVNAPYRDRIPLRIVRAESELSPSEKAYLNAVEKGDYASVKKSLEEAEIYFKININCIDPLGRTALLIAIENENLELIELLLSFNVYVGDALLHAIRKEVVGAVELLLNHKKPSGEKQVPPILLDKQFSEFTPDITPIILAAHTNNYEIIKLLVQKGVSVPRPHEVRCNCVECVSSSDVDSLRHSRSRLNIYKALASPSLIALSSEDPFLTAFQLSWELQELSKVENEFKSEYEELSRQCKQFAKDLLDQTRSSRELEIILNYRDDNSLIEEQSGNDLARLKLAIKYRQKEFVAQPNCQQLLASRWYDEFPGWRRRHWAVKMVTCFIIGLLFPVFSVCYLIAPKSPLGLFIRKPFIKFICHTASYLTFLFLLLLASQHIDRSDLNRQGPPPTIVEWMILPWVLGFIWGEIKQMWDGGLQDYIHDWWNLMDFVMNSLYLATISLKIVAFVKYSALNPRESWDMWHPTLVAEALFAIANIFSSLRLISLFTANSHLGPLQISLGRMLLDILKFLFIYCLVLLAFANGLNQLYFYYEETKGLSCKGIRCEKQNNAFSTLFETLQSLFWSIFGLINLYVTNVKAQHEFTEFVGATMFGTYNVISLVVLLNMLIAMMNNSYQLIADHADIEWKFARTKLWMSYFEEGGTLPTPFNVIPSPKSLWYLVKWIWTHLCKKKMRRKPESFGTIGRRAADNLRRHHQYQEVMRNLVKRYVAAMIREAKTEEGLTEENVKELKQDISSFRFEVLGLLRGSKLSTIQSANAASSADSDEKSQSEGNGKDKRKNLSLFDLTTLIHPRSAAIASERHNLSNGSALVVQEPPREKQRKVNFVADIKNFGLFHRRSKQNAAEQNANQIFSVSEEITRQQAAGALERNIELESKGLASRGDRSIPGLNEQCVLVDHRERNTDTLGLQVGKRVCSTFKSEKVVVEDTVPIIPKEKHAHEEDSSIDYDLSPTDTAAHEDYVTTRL
TRPC6 inhibitor = inhibitors of mouse TRPC6 channel | 310,000 tested, 1.1% active | AID 2553 | HEK293-TRPC6, membrane potential dye, ACh-evoked depolarization; active compounds read low | B-score at 10 µM | Q61143;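 active means B-score under library mean minus 3 SD, initial fluorescence not abnormally high, positive integrated signal ratio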;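 further: B-score derived from integrated fluorescence ratio over the kinetic read; more negative B-score means stronger inhibition of depolarization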
TRPC4 inh = blocks the mouse TRPC4 cation channel; Q9QUQ5; HEK293 TRPC4beta/mu-opioid, DAMGO-evoked Fluo4 calcium flux; active compounds read low; B-score at 10 µM; 300,000 tested, 0.39% active; AID 2247;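 active means B-score over 3 SD under the library average, no early fluorescence shift, positive overall ratio signal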
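Assay system: TRPC4beta/mu-opioid receptor HEK293 cell line; compound dosing: single concentration per test compound; detection: Fluo4 Ca2+ flux fluorescence; evaluation: per-well B score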
TRPC4 agonist = opens the mouse TRPC4 cation channel | 310,000 tested, 0.49% active | B-score at 10 µM | Q9QUQ5 | HEK293 TRPC4beta/mu-opioid, Fluo4 calcium fluorescence; active compounds read high | AID 2237;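 active means B-score above 5 SD of library B-scores, and initial fluorescence ratio not above library mean plus 5 SD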;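 further: positive B-score marks a calcium rise read as TRPC4 activation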
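Assay system: HEK293 cells stably co-expressing mouse TRPC4beta and mu-opioid receptor / Timing: Fluo4 dye loading 45 min at room temperature, 110 s recording / Signal: Fluo4 calcium-sensitive dye fluorescence, kinetic, 1 Hz baseline / Read-out: integrated baseline-normalised fluorescence ratio, converted to per-well B score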
TRPC6 act = mouse TRPC6 channel activation. HEK293-TRPC6 membrane potential dye fluorescence; active compounds read high. Q61143. 310,000 tested, 0.13% active. B-score at 10 µM;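 active means B-score of the integrated fluorescence ratio above library mean plus 3 SD, and starting fluorescence ratio within library mean plus 5 SD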;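 further: higher score means more depolarization so channel activation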
* marks the source's active call; other numbers are inactive results.

CCOc1nc(C)ccc1-c1noc(-c2cccnc2)n1 was read as TRPC4 potent inactive, TRPC6 inhibitor inactive, TRPC4 inh inactive, TRPC4 agonist inactive and TRPC6 act inactive.
`CCC1CCCCN1CCN1C(=O)C2C(C(=O)Nc3ccc(OC)cc3)C3C=CC2(O3)C1C(=O)NC1CCCCC1` (stereo not drawn) gave TRPC4 potent inactive, TRPC6 inhibitor inactive, TRPC4 inh -6*, TRPC4 agonist inactive and TRPC6 act inactive.
`CCn1c(N)[n+](CC(=O)Nc2ccc(SC(F)F)cc2)c2ccccc21` gave TRPC4 potent inactive, TRPC6 inhibitor inactive, TRPC4 inh inactive, TRPC4 agonist 156* and TRPC6 act inactive.
Screening C=CCn1c(CCNC(=O)C(C)(C)C)nc2ccccc21 returned TRPC4 potent inactive, TRPC6 inhibitor inactive, TRPC4 inh inactive, TRPC4 agonist 146* and TRPC6 act inactive.
For COc1ccc(C(=O)NC(=S)NNC(=O)COc2ccccc2)cc1 the results were TRPC4 potent inactive, TRPC6 inhibitor inactive, TRPC4 inh inactive, TRPC4 agonist inactive and TRPC6 act inactive.
`CCSc1nc(-c2ccccc2)nc2c1CCCC2` gave TRPC4 potent inactive, TRPC6 inhibitor inactive, TRPC4 inh inactive, TRPC4 agonist inactive and TRPC6 act inactive.
`CC(=O)NC(CC(=O)NCC(c1ccco1)N(C)C)c1ccccc1` (stereo not drawn) gave TRPC4 potent inactive, TRPC6 inhibitor inactive, TRPC4 inh inactive, TRPC4 agonist 92* and TRPC6 act inactive.
CCCCN1C2=NCCCN2c2ccccc21 was read as TRPC4 potent inactive, TRPC6 inhibitor inactive, TRPC4 inh inactive, TRPC4 agonist inactive and TRPC6 act inactive.
`Cc1ccc(-c2csc(NC(=O)C3CC=CCC3C(=O)O)c2C(=O)OC(C)C)cc1` (stereo not drawn) gave TRPC4 potent inactive, TRPC6 inhibitor inactive, TRPC4 inh -5*, TRPC4 agonist inactive and TRPC6 act inactive.
Screening COc1ccc(NC(=S)N2CCCN(Cc3cccc(Cl)c3)C2)cc1 returned TRPC4 potent inactive, TRPC6 inhibitor inactive, TRPC4 inh inactive, TRPC4 agonist inactive and TRPC6 act inactive.
CCN(CC)CCOC(=O)c1cccc(OC)c1 was read as TRPC4 potent inactive, TRPC6 inhibitor inactive, TRPC4 inh inactive, TRPC4 agonist 80* and TRPC6 act inactive.
`O=C(NNC(=O)c1ccc(Cl)s1)c1csc(N2CCOCC2)n1` gave TRPC4 potent inactive, TRPC6 inhibitor inactive, TRPC4 inh inactive, TRPC4 agonist inactive and TRPC6 act inactive.
`CC(=O)N(C(C)=O)c1nc(-c2ccccc2)cn1/N=C/c1cccc([N+](=O)[O-])c1` gave TRPC4 potent inactive, TRPC6 inhibitor inactive, TRPC4 inh inactive, TRPC4 agonist inactive and TRPC6 act inactive.
`CCOc1cc(C)c(C(C)C)cc1S(=O)(=O)NCc1ccccn1` gave TRPC4 potent inactive, TRPC6 inhibitor inactive, TRPC4 inh inactive, TRPC4 agonist inactive and TRPC6 act inactive.
For CCOC(=O)C1(CCOc2ccccc2)CCN(Cc2ccc(-n3cccn3)cc2)CC1 the results were TRPC4 potent inactive, TRPC6 inhibitor inactive, TRPC4 inh -7*, TRPC4 agonist inactive and TRPC6 act inactive.
For CN(C)c1ccc(C(=S)N2CCN(c3ccc([N+](=O)[O-])cc3)CC2)cc1 the results were TRPC4 potent 19*, TRPC6 inhibitor inactive, TRPC4 inh inactive, TRPC4 agonist inactive and TRPC6 act inactive.
For NC(=O)c1nsc(C(=O)N(Cc2ccccc2Cl)C(C(=O)NCC2CCCO2)c2ccc(O)cc2)c1N (stereo not drawn) the results were TRPC4 potent inactive, TRPC6 inhibitor inactive, TRPC4 inh -8*, TRPC4 agonist inactive and TRPC6 act inactive.
CCCN(CCC)CCCNS(=O)(=O)c1cc(Br)cc2c1N(C(C)=O)CC2 was read as TRPC4 potent inactive, TRPC6 inhibitor inactive, TRPC4 inh inactive, TRPC4 agonist 62* and TRPC6 act inactive.
`COc1ccccc1C(C)Nc1nc(-c2cccnc2)nc2ccccc12` (stereo not drawn) gave TRPC4 potent inactive, TRPC6 inhibitor inactive, TRPC4 inh inactive, TRPC4 agonist inactive and TRPC6 act inactive.
Screening CCOC(=O)C1(CCOc2ccccc2)CCN(Cc2cc(OC)ccc2OC)CC1 returned TRPC4 potent inactive, TRPC6 inhibitor inactive, TRPC4 inh inactive, TRPC4 agonist 98* and TRPC6 act inactive.
`CC(C)(C)c1ccc(C(=O)NC(=S)NNC(=O)c2cccs2)cc1` gave TRPC4 potent inactive, TRPC6 inhibitor inactive, TRPC4 inh inactive, TRPC4 agonist 339* and TRPC6 act inactive.
Screening CC(C)c1ccc(CNc2ncccn2)cc1 returned TRPC4 potent inactive, TRPC6 inhibitor inactive, TRPC4 inh inactive, TRPC4 agonist inactive and TRPC6 act inactive.
`CCOc1ccccc1C(=O)NC1CC2CCCC(C1)N2Cc1ccc(C)cc1` (stereo not drawn) gave TRPC4 potent inactive, TRPC6 inhibitor inactive, TRPC4 inh inactive, TRPC4 agonist inactive and TRPC6 act inactive.
For Cc1cc2c(cc1C)N(Cc1ccc(Cl)cc1)C1=NCCCN12 the results were TRPC4 potent 111*, TRPC6 inhibitor inactive, TRPC4 inh inactive, TRPC4 agonist inactive and TRPC6 act inactive.
`COc1ccc(/C=C2\CCCC3C2=NN(C(=O)CSc2n[nH]c(N)n2)C3c2ccc(OC)cc2)cc1` (stereo not drawn) gave TRPC4 potent 12*, TRPC6 inhibitor inactive, TRPC4 inh inactive, TRPC4 agonist inactive and TRPC6 act inactive.
Screening O=C(NCC1CCCO1)c1ccc(CNS(=O)(=O)c2cccc(Cl)c2)cc1 (stereo not drawn) returned TRPC4 potent inactive, TRPC6 inhibitor inactive, TRPC4 inh inactive, TRPC4 agonist inactive and TRPC6 act inactive.
For CC(=O)Nc1ccc(Nc2nc(Cl)nc(Nc3ccc(NC(C)=O)cc3)n2)cc1 the results were TRPC4 potent inactive, TRPC6 inhibitor inactive, TRPC4 inh inactive, TRPC4 agonist inactive and TRPC6 act inactive.
For N#Cc1c(N)sc2c1CCCCCC2 the results were TRPC4 potent inactive, TRPC6 inhibitor inactive, TRPC4 inh -7*, TRPC4 agonist inactive and TRPC6 act inactive.
For CC1CN(C(=O)c2ccc(NS(=O)(=O)c3ccc(C(C)(C)C)cc3)cc2)CC(C)O1 (stereo not drawn) the results were TRPC4 potent inactive, TRPC6 inhibitor inactive, TRPC4 inh inactive, TRPC4 agonist 89* and TRPC6 act inactive.

Source: PubChem
